Data published in ChEMBL document CHEMBL4513216, “Probing the Open Global Health Chemical Diversity Library for Multistage-Active Starting Points for Next-Generation Antimalarials” (ACS Infect Dis, 2020).

assay: Toxicity liver stage against HepG2, at 10uM; format: cell-based; design: test concentration 10 uM, cell line HepG2-A16-CD81EGFP; conditions: human, HepG2-A16-CD81EGFP cells; read-out: INHIBITION
Summary of the method: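 Uninfected HepG2-A16-CD81EGFP cells, 3 × 10^3 per well, 1536-well, plated on prespotted compound at 10 μM final, parasite-free screening media added to match infected plates; puromycin 10 μM positive, DMSO 0.5% negative; run in parallel with 48 h PbLuc assay at 37 °C, 5% CO2; viability by CellTiter-Glo luminescence, normalized to controls.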

| Structure (SMILES) | cytotoxicity at 10 µM |
| --- | --- |
| CCc1c(C)sc2nc3n(CC(N)=O)nc(SC)n3c(=O)c12 | -0.817% |
| C[C@H](O)CNC(=O)c1cnc(-c2ccccc2)nc1O | -17.8% |
| COc1cccc(CC2(C(=O)O)CCN(c3ccc(Cl)cn3)CC2)c1 | -14% |
| Cc1ccc(C2CCCN2CC(=O)N(CCC#N)c2ccccc2)cc1 (stereo not given) | -6.89% |
| CN(C)C(=O)CCc1cncc(C2CCCN2Cc2ccccn2)n1 (stereo not given) | -3.94% |
| COCc1ccccc1CNCc1c(C)nn(C)c1N(C)C | -8.45% |
| Cc1cc(CN(CC(N)=O)CC(C)C)on1 | 6.36% |
| O=C(CN1CCOC(Cn2cccn2)C1)NC1CCN(C2CC2)CC1 (stereo not given) | 1.1% |
| Cc1cc(CN2CCN(C(C)c3nc(C(C)C)no3)CC2)no1 (stereo not given) | 3.29% |
| O=C(c1ccno1)N1CCc2ncnc(-c3ccncc3)c2CC1 | 6.59% |
| Cc1cc(N(C)CCN(C)C2CCCC2)n2nc(C)cc2n1 | -6.09% |
| O=C(CN1CCCCCC1)NCc1cccnc1Oc1ccccc1 | -11.1% |
| CCCn1nc2c(cc1=O)CN(CC(=O)Nc1ccncc1)CC2 | -17.8% |
| COCC(=O)N1CCC2(CC1)NC(=O)[C@H]1CN(C(=O)N(C)C)C[C@H]12 | 7% |
| CC(Cn1cncn1)NCCN1CCc2ccccc2C1 (stereo not given) | -1.27% |
| CC(NC(=O)CCS(=O)(=O)C1CCCC1)c1nc(-c2ccccc2)c[nH]1 (stereo not given) | 1.05% |
| CC(=O)N1CCc2ccccc2C1CC(=O)NCc1nnc(C)o1 (stereo not given) | 5.8% |
| CN(C(=O)CCc1ccncc1)C1CCCN(CCc2ccccc2)C1 (stereo not given) | -13.5% |
| CC(=O)NCCNC(=O)C1(N2CCCCC2)Cc2ccccc2C1 | -6.53% |
| NC(=O)C1CCN(CCc2ccc(NC(=O)C3CC3)cc2)CC1 | -7.72% |
| Cn1cc(CN2CCO[C@H]3CN(Cc4ccco4)C[C@H]32)cn1 | -140% |
| CCN(CC1CCOCC1)C(=O)CCNC(=O)c1ccccc1F | -43.1% |

| Structure (SMILES) | cytotoxicity at 10 µM |
| --- | --- |
| COc1ccc(C(=O)C2CCCN(Cc3ccncc3)C2)cc1OC (stereo not given) | -0.677% |
| CCN(c1ccc(C(=O)NCc2ccnc(C)n2)cc1)C(C)C | -8.78% |
| CC(=O)N(Cc1ncc(C)o1)C1CCN(Cc2nnc(C3CC3)o2)C1 (stereo not given) | 5.08% |
| O=C1CCC(c2ccccc2)(c2ccccc2)CN1CCO | 2.94% |
| CCCc1cc(=O)[nH]c(-c2cccc(CN3CCCCCC3)c2)n1 | -4.09% |
| O=C1C[C@H]2[C@H](CCN2C(=O)c2cc[nH]n2)N1Cc1cccnc1 | 3.03% |
| CCN1CCC(=O)N(C)Cc2cc(F)ccc21 | 9.78% |
| Cc1cccc(C)c1OCCNC(=O)CN1CCN(C)CC1C (stereo not given) | -6.28% |
| Cc1cccc(C(=O)N2CC(Cc3nccc4ccn(C)c34)C2)n1 | -40.5% |
| CCc1noc(CN2CCN(c3nccs3)CC2)n1 | -1.46% |
| CCc1nc(CC2CN(c3ncnc4sc(C)c(C)c34)CCO2)no1 (stereo not given) | 11.9% |
| CC(C)c1noc(CCCC(=O)N2CCC(Cc3cccnc3)CC2)n1 | -5.43% |
| Cc1cc(N2CCC(NC(C)Cc3ccsc3)CC2)nc(C)n1 (stereo not given) | -7.73% |
| CCCSCC(=O)N1CCCC(c2nccn2Cc2ccncc2)C1 (stereo not given) | 4.69% |
| CS(=O)(=O)NCc1cncc2c1CCN(C(=O)c1cccnc1)C2 | 5.12% |
| CC(C)Cc1nc(CN2CCC(NC(=O)c3cccs3)CC2)no1 | -2.56% |
| COCCCn1ccc(NC(=O)NCCCNc2ccccc2)n1 | 4.97% |
| CNC(=O)c1nc(CC(=O)Nc2cccc(C(F)(F)F)c2)no1 | -6.96% |
| CC/C(C)=C/CCN1CCN(C)C2(CCNC(=O)CC2)C1 (stereo not given) | -48.2% |
| Cc1cccc(C(=O)N2CCC(c3n[nH]c(C4CC4)n3)CC2)c1 | -15.3% |
| CC(c1nc(C2CC2)no1)N(C)Cc1ccc(C#N)cc1 (stereo not given) | 4.15% |
| O=C1CC[C@H]2[C@H](CCN2Cc2ccccn2)N1CC1CCOCC1 | 3.59% |

| Structure (SMILES) | cytotoxicity at 10 µM |
| --- | --- |
| CC(C)c1cc(C(=O)NCCn2nc3ccccn3c2=O)n[nH]1 | -8.5% |
| Cc1ccc(-n2cc(CN3CCOCC(CN(C)C)C3)cn2)cc1C (stereo not given) | -19.8% |
| CCOc1ccccc1CNC(=O)NCC(c1cnn(C)c1)N(C)C (stereo not given) | 4.15% |
| CCOCCN1CCN(Cc2csc(-c3cnn(C)c3)n2)CC1 | -4.95% |
| Cn1nnc2c1CCN(Cc1ccncc1)C2COCC1CC1 (stereo not given) | 5.29% |
| COc1ccnc(N2CCN(C(=O)c3csc(C)n3)CC2)n1 | 0.313% |
| CCN1CC2(CC1=O)CN(C(=O)NC(C)C)CCN(S(C)(=O)=O)C2 (stereo not given) | -3.67% |
| Cn1nc2c(cc1=O)CN(Cc1nc(-c3cccnc3)no1)CC2 | -14.6% |
| O=C(CSc1ccncc1)NC1CC(=O)N(CCc2ccccc2)C1 (stereo not given) | 0.318% |
| O=C1CC2(CCCCN2C(=O)c2ccoc2)CN1Cc1ccccc1 (stereo not given) | 6.35% |
| CC(C)c1nccc(C2(c3ccccc3Cl)CCNCC2)n1 | 1.93% |
| COCCn1cc(C(=O)N2CCCC2c2cccc(F)c2)ccc1=O (stereo not given) | -3.48% |
| COc1ccc(C(C)NCc2ccnn2C)cc1Cn1cccn1 (stereo not given) | 7.57% |
| CS(=O)(=O)N(Cc1ccon1)c1ccc2c(c1)OCO2 | 1.06% |
| O=C(Cc1ccc(F)cc1Cl)N1CC[C@H](CO)[C@@H](O)C1 | 8.08% |
| COc1ccccc1C(=O)Nc1c(F)c(C(=O)NC2CCCC2)nn1C | -10.8% |
| Cn1ccnc1CN1CCc2ncnc(N3CCCC3)c2CC1 | -142% |
| Cn1cc(CC(=O)N2CCCC(c3cc(C(F)(F)F)[nH]n3)C2)cn1 (stereo not given) | -7.11% |
| O=C(c1ccco1)N1CCC2(CCC(=O)N2Cc2ccncc2)CC1 | 1.29% |
| CC(=O)N1CCc2c(nc(N(C)C)nc2NCc2cccs2)C1 | -50.6% |
| CN(C)c1ncnc2c1CCN(CC1CCOCC1)CC2 | -69.6% |
| CC(C)c1n[nH]c(C2CN(CCc3cccs3)CCO2)n1 (stereo not given) | -4.57% |

| Structure (SMILES) | cytotoxicity at 10 µM |
| --- | --- |
| CNC(=O)c1nn(C)cc1NC(=O)C(C)n1ncc(Cl)c1C (stereo not given) | 8.77% |
| Cc1cc2ccccc2n1CCC(=O)N1CCCC1Cn1cccn1 (stereo not given) | 2.15% |
| Cc1ccccc1C1(CNC(=O)NC(C)c2nncn2C)CC1 (stereo not given) | -5.59% |
| CC(Sc1nnnn1C1CCOCC1)C(F)(F)F (stereo not given) | 11.5% |
| COC(=O)CC1CCCCN1CC(=O)NCCc1ccc(F)cc1 (stereo not given) | -8.61% |
| O=C(NCCOc1ncc(Cl)cc1Cl)c1ccncc1 | 7.18% |
| CCc1cccc(OCCN(C)C(=O)c2ccccc2NCC(=O)O)c1 | -2.69% |
| NC(=O)CN1CCC(NC(=O)Nc2nccs2)CC1 | -5.9% |
| c1cnnc(N2CCCC2CNCc2nnc(C3CC3)o2)c1 (stereo not given) | 1.41% |
| O=C1C[C@H]2[C@@H](CCN2C(=O)Cc2cccs2)N1Cc1cccnc1 | 7.48% |
| CCC(=O)N1CCc2nc3cc(OC)c(OC)cc3c(=O)n2CC1 | 2.65% |
| O=C(CNC1CCc2ncnn2C1)NCCc1cccs1 (stereo not given) | -10.9% |
| CNc1ccc(C(=O)N(C)Cc2ccc3ccccc3n2)cn1 | 1.5% |
| Cc1cnc(N2CCc3c(cnc(C)c3C(=O)O)C2)nc1 | 8.1% |
| CC(C)C(=O)N1CCCC12CCCN(C(=O)c1ccno1)C2 (stereo not given) | 5.35% |
| COCCN1CCC(CNC(=O)C2(NC(C)=O)CCCCC2)CC1 | 5.46% |
| Cc1nnc([C@H]2C[C@H]3OCC[C@H]3N(S(=O)(=O)N(C)C)C2)o1 | -8.44% |
| CC(=O)Nc1cccc(C(=O)N2CCc3c(nc(N(C)C)[nH]c3=O)C2)c1 | 5.9% |
| CCN(C(=O)CN1CCC(c2ccccc2)C1)C1CC1 (stereo not given) | 9.4% |
| c1cnnc(N2CCCC(NCc3ccncc3)C2)c1 (stereo not given) | -5.39% |
| Cc1cc2ccccc2n1CC(=O)NCC(=O)N1CCOCC1 | -7.7% |
| O=C(COCC(F)(F)F)NS(=O)(=O)c1ccc2c(c1)OCCCO2 | -6.8% |

| Structure (SMILES) | cytotoxicity at 10 µM |
| --- | --- |
| CC[C@@H](c1ccccc1)n1c(C2CC2)n[nH]c1=O | -8.67% |
| CCCC(=O)N1CCC(c2cc3n(n2)[C@@H](C(F)(F)F)C[C@@H](C)N3)CC1 | -10.3% |
| O=C(c1cc(-c2ccccc2)nc2onc(C3CC3)c12)N1CC[C@H](O)C1 | -36.7% |
| CC(CNC(=O)C1(c2ccc(F)cc2)CC1)CN1CCCC1=O (stereo not given) | -8.26% |
| CC(c1nc(C2CC2)no1)N1CCc2c(ncn2C2CC2)C1 (stereo not given) | -2.52% |
| COc1ccc(Oc2ncccc2C(N)=O)cc1CN1CCCC1 | 0.0453% |
| CNC(=O)[C@@H]1[C@@H](c2ccccc2)CN2CCN(Cc3cc(C)no3)C[C@H]12 | 5.94% |
| Cn1cc(CN2CC[C@@H]3[C@@H](CCC(=O)N3CCC3=CCCCC3)C2)cn1 | -8.68% |
| CS(=O)(=O)N1C[C@H]2CC[C@@H](C1)N(CCC(=O)NCc1ccccc1F)C2 | -11% |
| O=C(NC1CCCN(Cc2c(F)cccc2F)C1)c1cnccn1 (stereo not given) | -1.62% |
| Cc1ccc(NC2CCN(C(=O)CCC3CCCO3)CC2)nn1 (stereo not given) | -1.2% |
| COc1ccc(CSCC(O)CO)c(Cl)c1 (stereo not given) | -142% |
| COC1CN(CCO)S(=O)(=O)c2ccccc21 (stereo not given) | 3.54% |
| CN(C(=O)c1cccc(OCC(F)F)n1)c1ccc2c(c1)CCO2 | 43% |
| CCC[C@H]1CN(c2nccc(OC)n2)C[C@@H]1NC(=O)C1CCOCC1 | -142% |
| Cc1nc2cc(=O)[nH]n2c(C)c1CNC(=O)C(C)(C)c1ccccc1 | 1.1% |
| Cn1cnc2c1CCN(Cc1cccc(OCC(N)=O)c1)C2 | -9.98% |
| Cc1csc2ncc(-c3ccnc(N4CCCC4)n3)c(=O)n12 | -13.2% |
| CC(=O)N1CCCN(C(=O)NCCOc2ccc3c(c2)OCO3)CC1 | -14.9% |
| Cc1nc(-c2ccsc2)ccc1C(=O)N(C)CC(F)(F)F | -1.54% |
| CC(=O)NC(C)c1ccc(OCC2CC2)c(F)c1 (stereo not given) | -7.81% |
| CC(C)OCCCN1CCCC(c2nc3ccccc3n2C(C)C)C1 (stereo not given) | -4.06% |
